Test results reported in the RNAGym collection of RNA variant scans (doi:10.1002/anie.201605470).

B1: Osa-1-4 twister ribozyme (parent)
chain: CCGCCUAACACUGCCAAUGCCGGUCCCAAGCCCGGAUAAAAGUGGAGGGGGCGG

Variants of: B1
Experiment: self-cleavage, relative activity (ratio to wild type); higher = more cleavage; co-transcriptional
Outline: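 The 48 positions downstream of the cleavage site in a DNA template for a 54-nucleotide Oryza sativa twister ribozyme carried 97 % wild-type base and 1 % of each other base. After in vitro transcription (2 h, 37 °C) with co-transcriptional self-cleavage, the RNA was reverse-transcribed with a template-switching oligonucleotide, PCR-amplified and deep-sequenced. Relative activity is the fraction cleaved, judged by reads with or without upstream sequence and normalised to wild type.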

Point of comparison: CCGCCUAACACUGCCAAUGGCGGUCCCAAGCCCGGAUAAAAGUGGAGGAGGCGG [C20G G49A], self-cleavage 0.05. Against it:
- CCGCCUAACACAGCCAAUGGCGGUCCCAAGCCCGGAUAAAAGUGGAGGGGGCGG [C20G U12A] — higher, 0.09
- CCGCCUAAAACUGCCAAUGUCGGUCCCAAGCCCGGAUAAAAGUGGAGGGGGCGG [C20U C9A] — higher, 0.38
- CCGCCUAAUACUGCCAAUGUCGGUCCCAAGCCCGGAUAAAAGUGGAGGGGGCGG [C20U C9U] — higher, 0.68
- CCGCCUAAGACUGCCAAUGUCGGUCCCAAGCCCGGAUAAAAGUGGAGGGGGCGG [C20U C9G] — higher, 0.73
- CCGCCUAACACUUCCAAUGUCGGUCCCAAGCCCGGAUAAAAGUGGAGGGGGCGG [C20U G13U] — lower, 0.04
- CCGCCUAACACUCCCAAUGUCGGUCCCAAGCCCGGAUAAAAGUGGAGGGGGCGG [C20U G13C] — lower, 0.02
- CCGCCUAACACUACCAAUGUCGGUCCCAAGCCCGGAUAAAAGUGGAGGGGGCGG [C20U G13A] — higher, 0.15
- CCGCCUAACACUGCCAAUGGCGGUCCCAAGCCCGGAUAAAAGUGGAGGGGGCAG [C20G G53A] — higher, 0.06
- CCGCCUAACACUGCCAAUGGCGGUCCCAAGCCCGGAUAAAAGUGGAGGGGGCCG [C20G G53C] — lower, 0.03
- CCGCCUAACACUGCCAAUGGCGGUCCCAAGCCCGGAUAAAAGUGGAGGGGGCUG [C20G G53U] — lower, 0.04
- CCGCCUAACACUGCCAAUGGCGGUCCCAAGCCCGGAUAAAAGUGCAGGGGGCGG [C20G G45C] — lower, 0.03
- CCGCCUAACACUGCCAAUGGCGGUCCCAAGCCCGGAUAAAAGUGAAGGGGGCGG [C20G G45A] — lower, 0.04
- CCGCCUAACACUGCCAAUGGCGGUCCCAAGCCCGGAUAAAAGUGUAGGGGGCGG [C20G G45U] — lower, 0.02
- CCGCCUAACACUGCCAAUGGCGGUCCCAAGCCCGGAUAAAAGGGGAGGGGGCGG [C20G U43G] — higher, 0.09
- CCGCCUAACACUGCCAAUGGCGGUCCCAAGCCCGGAUAAAAGAGGAGGGGGCGG [C20G U43A] — higher, 0.07
- CCGCCUAACACUGCCAAUGGCGGUCCCAAGCCCGGAUAAAAGCGGAGGGGGCGG [C20G U43C] — higher, 0.07
- CCGCCUAACACUGCCAAUGUCGGUCCCAAGCCCGGAUAAAAGUGAAGGGGGCGG [C20U G45A] — higher, 0.35
- CCGCCUAACACUGCCAAUGUCGGUCCCAAGCCCGGAUAAAAGUGCAGGGGGCGG [C20U G45C] — higher, 0.06
- CCGCCUAACACUGCCAAUGGCGGUCCCAAGCCCGGAUAAAAGUUGAGGGGGCGG [C20G G44U] — higher, 0.07
- CCGCCUAACACUGCCAAUGUCGGUCCAAAGCCCGGAUAAAAGUGGAGGGGGCGG [C20U C27A] — higher, 0.23
- CCGCCUAACACUGCCAAUGUCGGUCCGAAGCCCGGAUAAAAGUGGAGGGGGCGG [C20U C27G] — higher, 0.08
- CCGCCUAACACUGCCAAUGUCGGUCCUAAGCCCGGAUAAAAGUGGAGGGGGCGG [C20U C27U] — higher, 0.26
- CCGCCUAACACUGCCAAUGGCGGUCCCAAGCCCGGAUAAAAGUGGAGGUGGCGG [C20G G49U] — lower, 0.04
- CCGCCUAACACUGCCAAUGGCGGUCCCAAGCCCGGAUAAAAGUGGAGGCGGCGG [C20G G49C] — lower, 0.03
- CCGCCUAACACUGCCAAAGGCGGUCCCAAGCCCGGAUAAAAGUGGAGGGGGCGG [C20G U18A] — higher, 0.13
- CCGCCUAACACUGCCAACGGCGGUCCCAAGCCCGGAUAAAAGUGGAGGGGGCGG [C20G U18C] — higher, 0.2
- CCGCCUAACACUGCCAAGGGCGGUCCCAAGCCCGGAUAAAAGUGGAGGGGGCGG [C20G U18G] — higher, 0.09
- CCGCCUAACACUGCCAAUGUCGGUCCCAAGUCCGGAUAAAAGUGGAGGGGGCGG [C20U C31U] — higher, 0.92
- CCGCCUAACACUGCCAAUGUCGGUCCCAAGACCGGAUAAAAGUGGAGGGGGCGG [C20U C31A] — the same, 0.05
- CCGCCUAACACUGCCAAUGUCGGUCCCAAGGCCGGAUAAAAGUGGAGGGGGCGG [C20U C31G] — higher, 0.15
- CCGCCUAACACUGCCAAUGGCGGUCCCAAGCCCGGAUAAAAGUGGACGGGGCGG [C20G G47C] — lower, 0.04
- CCGCCUAACACUGCCAAUGGCGGUCCCAAGCCCGGAUAAAAGUGGAAGGGGCGG [C20G G47A] — the same, 0.05
- CCGCCUAACACUGCCAAUGGCGGUCCCAAGCCCGGAUAAAAGUGGAUGGGGCGG [C20G G47U] — lower, 0.03
- CCGCCUAACACUGCCAAUGUCGGUCCCAAGCCCAGAUAAAAGUGGAGGGGGCGG [C20U G34A] — higher, 0.95
- CCGCCUAACACUGCCAAUGUCGGUCCCAAGCCCCGAUAAAAGUGGAGGGGGCGG [C20U G34C] — higher, 0.31
- CCGCCUAACACUGCCAAUGUCGGUCCCAAGCCCUGAUAAAAGUGGAGGGGGCGG [C20U G34U] — higher, 0.82
- CCGCCUAACACUGCCAAUGUCGGUACCAAGCCCGGAUAAAAGUGGAGGGGGCGG [C20U C25A] — higher, 0.17
- CCGCCUAACACUGCCAAUGUCGGUGCCAAGCCCGGAUAAAAGUGGAGGGGGCGG [C20U C25G] — higher, 0.15
- CCGCCUAACACUGCCAAUGUCGGUUCCAAGCCCGGAUAAAAGUGGAGGGGGCGG [C20U C25U] — higher, 0.9
- CCGCCUAACACUGCCAAUAUCGGUCCCAAGCCCGGAUAAAAGUGGAGGGGGCGG [C20U G19A] — higher, 0.9
- CCGCCUAACACUGCCAAUCUCGGUCCCAAGCCCGGAUAAAAGUGGAGGGGGCGG [C20U G19C] — higher, 0.18
- CCGCCUAACACUGCCAAUUUCGGUCCCAAGCCCGGAUAAAAGUGGAGGGGGCGG [C20U G19U] — higher, 0.65
- CCGCCUAACACUGCCAAUGUCAGUCCCAAGCCCGGAUAAAAGUGGAGGGGGCGG [C20U G22A] — higher, 0.6
- CCGCCUAACACUGCCAAUGUCUGUCCCAAGCCCGGAUAAAAGUGGAGGGGGCGG [C20U G22U] — higher, 0.5
- CCGCCUAACACUGCCAAUGUCCGUCCCAAGCCCGGAUAAAAGUGGAGGGGGCGG [C20U G22C] — higher, 0.06
- CCGCCUAACACUGCCAAUGGCGGUCCCAAGCCCGGAUAAAAGUGGAGGGGGCGC [C20G G54C] — higher, 0.07
- CCGCCUAACACUGCCAAUGGCGGUCCCAAGCCCGGAUAAAAGUGGAGGGGGCGU [C20G G54U] — higher, 0.12
- CCGCCUAACACUGCCAAUGGCGGUCCCAAGCCCGGAUAAAAGUGGAGGGGGCGA [C20G G54A] — higher, 0.06
